Legend:
[1] = test system: Mycobacterium avium subsp. paratuberculosis; test: Antituberculosis activity against Mycobacterium paratuberculosis ATCC 19698 isolated from bovine assessed as lowest drug level producing inhibition at 10^6 CFU of inoculum by MGIT 960 susceptibility test; assay type: functional
How it was run: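 M. paratuberculosis ATCC 19698 at 10^6 CFU per MGIT ParaTB tube in duplicate, drugs at final 1.0–64.0 μg/ml, 37°C in MGIT 960. Inhibition is the lowest concentration whose time to detection exceeds the 1:100 diluted-inoculum solvent control. No detectable growth means the tube never signals positive through 56 days.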

[2] = test system: Mycobacterium avium subsp. paratuberculosis; test: Antituberculosis activity against Mycobacterium paratuberculosis ATCC 19698 isolated from bovine assessed as lowest drug level producing inhibition at 10^6 CFU of inoculum by agar counting method; assay type: functional
How it was run: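 ATCC 19698 at 10^6 CFU was exposed to drug (1.0–64.0 μg/ml) in MGIT ParaTB medium at 37°C. Aliquots taken at 3 and 5 days were centrifuged, resuspended in PBS and declumped with glass beads. Serial dilutions were plated in quadruplicate on 7H10/OADC/mycobactin J and counted after 8 weeks. Inhibition is the lowest concentration giving a 2 log10 (99%) CFU reduction.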

[3] = test system: Mycobacterium avium subsp. paratuberculosis; test: Antituberculosis activity against Mycobacterium paratuberculosis JTC303 isolated from bovine assessed as minimum drug level required for inhibition by MGIT 960 susceptibility test; assay type: functional
How it was run: (§1)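 10^5 to 10^6 CFU from single-cell suspensions inoculated in duplicate into MGIT ParaTB medium with supplement and egg yolk. Drugs were at final 0.5–64.0 μg/ml, with 128.0 μg/ml added for some strains. Tubes were incubated at 37°C in MGIT 960. Inhibition is the lowest concentration giving a time to detection longer than a drug-free 1:100 inoculum control. Killing is no positive signal through 56 days.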

[4] = test system: Mycobacterium avium subsp. paratuberculosis; test: Antituberculosis activity against Mycobacterium paratuberculosis JTC303 isolated from bovine assessed as minimum drug level required for killing after 56 days by MGIT 960 susceptibility test; assay type: functional; how it was run: as §1
[5] = test system: Mycobacterium avium subsp. paratuberculosis; test: Antituberculosis activity against Mycobacterium paratuberculosis UCF-4 isolated from Crohn's disease patient assessed as minimum drug level required for inhibition by MGIT 960 susceptibility test; assay type: functional; how it was run: as §1
[6] = test system: Mycobacterium avium subsp. paratuberculosis; test: Antituberculosis activity against Mycobacterium paratuberculosis UCF-4 isolated from Crohn's disease patient assessed as minimum drug level required for killing after 56 days by MGIT 960 susceptibility test; assay type: functional; how it was run: as §1
[7] = test system: Mycobacterium avium subsp. paratuberculosis; test: Antituberculosis activity against Mycobacterium paratuberculosis UCF-5 isolated from Crohn's disease patient assessed as minimum drug level required for inhibition by MGIT 960 susceptibility test; assay type: functional; how it was run: as §1
[8] = test system: Mycobacterium avium subsp. paratuberculosis; test: Antituberculosis activity against Mycobacterium paratuberculosis UCF-5 isolated from Crohn's disease patient assessed as minimum drug level required for killing after 56 days by MGIT 960 susceptibility test; assay type: functional; how it was run: as §1
[9] = test system: Mycobacterium avium subsp. paratuberculosis; test: Antituberculosis activity against Mycobacterium paratuberculosis UCF-7 isolated from Crohn's disease patient assessed as minimum drug level required for inhibition by MGIT 960 susceptibility test; assay type: functional; how it was run: as §1
[10] = test system: Mycobacterium avium subsp. paratuberculosis; test: Antituberculosis activity against Mycobacterium paratuberculosis B236 isolated from bovine assessed as minimum drug level required for inhibition by MGIT 960 susceptibility test; assay type: functional; how it was run: as §1
[11] = test system: Mycobacterium avium subsp. paratuberculosis; test: Antituberculosis activity against Mycobacterium paratuberculosis B236 isolated from bovine assessed as minimum drug level required for killing after 56 days by MGIT 960 susceptibility test; assay type: functional; how it was run: as §1
[12] = test system: Mycobacterium avium subsp. paratuberculosis; test: Antituberculosis activity against Mycobacterium paratuberculosis B238 isolated from bovine assessed as minimum drug level required for inhibition by MGIT 960 susceptibility test; assay type: functional; how it was run: as §1
[13] = test system: Mycobacterium avium subsp. paratuberculosis; test: Antituberculosis activity against Mycobacterium paratuberculosis B238 isolated from bovine assessed as minimum drug level required for killing after 56 days by MGIT 960 susceptibility test; assay type: functional; how it was run: as §1
[14] = test system: Mycobacterium avium; test: Antituberculosis activity against Mycobacterium avium ATCC 35712 isolated from chicken assessed as minimum drug level required for inhibition by MGIT 960 susceptibility test; assay type: functional; how it was run: as §1
[15] = test system: Mycobacterium avium subsp. paratuberculosis; test: Antituberculosis activity against Mycobacterium paratuberculosis UCF-8 isolated from Crohn's disease patient assessed as minimum drug level required for killing after 56 days by MGIT 960 susceptibility test; assay type: functional; how it was run: as §1
[16] = test system: Mycobacterium avium subsp. paratuberculosis; test: Antituberculosis activity against Mycobacterium paratuberculosis B244 isolated from bovine assessed as minimum drug level required for killing after 56 days by MGIT 960 susceptibility test; assay type: functional; how it was run: as §1
[17] = test system: Mycobacterium avium; test: Antituberculosis activity against Mycobacterium avium ATCC 25291 isolated from chicken assessed as minimum drug level required for inhibition by MGIT 960 susceptibility test; assay type: functional; how it was run: as §1
[18] = test system: Mycobacterium avium; test: Antituberculosis activity against Mycobacterium avium ATCC 25291 isolated from chicken assessed as minimum drug level required for killing within 15 days by MGIT 960 susceptibility test; assay type: functional
[19] = test system: Mycobacterium avium; test: Antituberculosis activity against Mycobacterium avium 104 isolated from AIDS patient assessed as minimum drug level required for inhibition by MGIT 960 susceptibility test; assay type: functional; how it was run: as §1
[20] = test system: Mycobacterium avium; test: Antituberculosis activity against Mycobacterium avium JTC981 isolated from bongo fecal sample assessed as minimum drug level required for inhibition by MGIT 960 susceptibility test; assay type: functional, Feces; how it was run: as §1
[21] = test system: Mycobacterium avium; test: Antituberculosis activity against Mycobacterium avium JTC981 isolated from bongo fecal sample assessed as minimum drug level required for killing within 15 days by MGIT 960 susceptibility test; assay type: functional, Feces
[22] = test system: Mycobacterium avium; test: Antituberculosis activity against Mycobacterium avium WSLH1544 isolated from water assessed as minimum drug level required for inhibition by MGIT 960 susceptibility test; assay type: functional; how it was run: as §1
[23] = test system: Mycolicibacterium phlei; test: Antituberculosis activity against Mycobacterium phlei ATCC 11758 assessed as minimum drug level required for inhibition by MGIT 960 susceptibility test; assay type: functional
How it was run: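 MGIT ParaTB tubes were supplemented with egg yolk and inoculated in duplicate with 10^5 to 10^6 CFU from single-cell suspensions. Thiopurines were dissolved in 0.05 M NaOH in 10 mM PBS and tested at final 0.5 to 64.0 μg/ml, with 128.0 μg/ml added for some strains. Tubes ran at 37°C in the MGIT 960. The value is the lowest concentration giving a time-to-detection longer than a drug-free 1:100 inoculum control.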

[24] = test system: Mycolicibacterium phlei; test: Antituberculosis activity against Mycobacterium phlei ATCC 11758 assessed as minimum drug level required for killing after 56 days by MGIT 960 susceptibility test; assay type: functional
How it was run: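 Duplicate MGIT ParaTB tubes with egg yolk and supplement received 10^5 to 10^6 CFU and thiopurine (in 0.05 M NaOH/10 mM PBS) at final 0.5 to 64.0 μg/ml, plus 128.0 μg/ml for some strains. Tubes were incubated at 37°C in the MGIT 960. The value is the minimum concentration whose tubes never signalled positive by 56 days.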

[25] = test system: Mycolicibacterium smegmatis; test: Antituberculosis activity against Mycobacterium smegmatis ATCC 14468 assessed as minimum drug level required for killing after 56 days by MGIT 960 susceptibility test; assay type: functional; how it was run: as §1
[26] = test system: Escherichia coli; test: Antituberculosis activity against Escherichia coli ATCC 25922 clinical isolate assessed as minimum drug level required for inhibition by MGIT 960 susceptibility test; assay type: functional
[27] = test system: Escherichia coli; test: Antituberculosis activity against Escherichia coli ATCC 25922 clinical isolate assessed as minimum drug level required for killing after 56 days by MGIT 960 susceptibility test; assay type: functional
[28] = test system: Enterococcus faecalis; test: Antituberculosis activity against Enterococcus faecalis ATCC 29212 isolated from human urine assessed as minimum drug level required for killing after 56 days by MGIT 960 susceptibility test; assay type: functional
[29] = test system: Mycobacterium avium subsp. paratuberculosis; test: Antituberculosis activity against Mycobacterium paratuberculosis UCF-7 isolated from Crohn's disease patient assessed as colony counts at 2 ug after 12 days by MGIT 960 susceptibility test; assay type: functional

Structure (SMILES): Sc1ncnc2nc[nH]c12 [MERCAPTOPURINE ANHYDROUS]
- Activity [1]: 1 µg/mL
- Activity [2]: 1 µg/mL
- Activity [3]: 1 µg/mL
- Activity [4]: 32 µg/mL
- Activity [5]: 2 µg/mL
- Activity [6]: >32 µg/mL
- Activity [7]: 1 µg/mL
- Activity [8]: >32 µg/mL
- Activity [9]: <1 µg/mL
- Activity [10]: 4 µg/mL
- Activity [11]: >32 µg/mL
- Activity [12]: 4 µg/mL
- Activity [13]: >32 µg/mL
- Activity [14]: >64 µg/mL
- Activity [15]: 16 µg/mL
- Activity [16]: >32 µg/mL
- Activity [17]: >64 µg/mL
- Activity [18]: >64 µg/mL
- Activity [19]: >64 µg/mL
- Activity [20]: >64 µg/mL
- Activity [21]: >64 µg/mL
- Activity [22]: 8 µg/mL
- Activity [23]: 1 µg/mL
- Activity [24]: 16 µg/mL
- Activity [25]: >128 µg/mL
- Activity [26]: >128 µg/mL
- Activity [27]: >128 µg/mL
- Activity [28]: >128 µg/mL
- log10CFU/ml [29]: 3.87

— ChEMBL document CHEMBL1151475, “Thiopurine drugs azathioprine and 6-mercaptopurine inhibit Mycobacterium paratuberculosis growth in vitro” (2008)
